Results reported in ChEMBL document CHEMBL5058577, “EUbOPEN Chemogenomics Library 2 (Multiplex)” (2022).

Tested on: HEK-293T
Test: Multiplex assay against HEK293T
Assay type: toxicity, cell-based
Settings: human
Summary of the method: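 At seeding, live cells were stained with Hoechst33342, BioTracker Green Microtubule Cytoskeleton Dye, MitoTracker Red and Annexin V Alexa Fluor 680. After compound addition they were imaged on a CQ1 microscope at 37°C and 5% CO2, and CellPathfinder machine-learning gating sorted them into Hoechst high-intensity objects or normal cells, with normal cells further split into healthy, pyknosed or fragmented nuclei and pyknosed cells into mitotic or apoptotic. Tubulin, mitochondrial-mass and membrane-permeability phenotypes are given as per cents of cells with healthy nuclei.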

[1] = 12 h, 1 µM, compound concentration 1 uM, replicate 1
[2] = 12 h, 1 µM, compound concentration 1 uM, replicate 2
[3] = 12 h, 10 µM, compound concentration 10 uM, replicate 1
[4] = 12 h, 10 µM, compound concentration 10 uM, replicate 2
[5] = 24 h, 1 µM, compound concentration 1 uM, replicate 1
[6] = 24 h, 1 µM, compound concentration 1 uM, replicate 2
[7] = 24 h, 10 µM, compound concentration 10 uM, replicate 1
[8] = 24 h, 10 µM, compound concentration 10 uM, replicate 2
[9] = 48 h, 1 µM, compound concentration 1 uM, replicate 1
[10] = 48 h, 1 µM, compound concentration 1 uM, replicate 2
[11] = 48 h, 10 µM, compound concentration 10 uM, replicate 1
[12] = 48 h, 10 µM, compound concentration 10 uM, replicate 2

Cc1c(Cc2ccc3ccccc3n2)c2cc(F)ccc2n1CC(=O)O [TIMAPIPRANT]
Population Apoptotic (%) [1]: 42%
Population Fragmented Nuclei (%) [1]: 7%
Population Healthy Nuclei (%) [1]: 80%
Population Hoechst High Intensity Objects (%) [1]: 10%
Population Membrane Permeable-Phenotype (%) [1]: 0%
Population Mitochondria Different-Phenotype (%) [1]: 36%
Population Mitotic Cells (%) [1]: 57%
Population Normal (%) [1]: 89%
Population Pyknosed Nuclei (%) [1]: 11%
Population Tubulin-Different-Phenotype (%) [1]: 20%
Total Cell Count [1]: 394
Population Fragmented Nuclei (%) [2]: 6%
Population Hoechst High Intensity Objects (%) [2]: 7%
Population Mitochondria Different-Phenotype (%) [2]: 55%
Population Normal (%) [2]: 92%
Population Pyknosed Nuclei (%) [2]: 12%
Population Tubulin-Different-Phenotype (%) [2]: 16%
Total Cell Count [2]: 280
Population Apoptotic (%) [3]: 32%
Population Fragmented Nuclei (%) [3]: 7%
Population Healthy Nuclei (%) [3]: 78%
Population Hoechst High Intensity Objects (%) [3]: 6%
Population Membrane Permeable-Phenotype (%) [3]: 0%
Population Mitochondria Different-Phenotype (%) [3]: 55%
Population Mitotic Cells (%) [3]: 67%
Population Normal (%) [3]: 93%
Population Pyknosed Nuclei (%) [3]: 14%
Population Tubulin-Different-Phenotype (%) [3]: 38%
Total Cell Count [3]: 434
Population Apoptotic (%) [4]: 33%
Population Fragmented Nuclei (%) [4]: 6%
Population Hoechst High Intensity Objects (%) [4]: 5%
Population Mitochondria Different-Phenotype (%) [4]: 63%
Population Mitotic Cells (%) [4]: 66%
Population Normal (%) [4]: 94%
Population Pyknosed Nuclei (%) [4]: 15%
Population Tubulin-Different-Phenotype (%) [4]: 28%
Total Cell Count [4]: 354
Population Apoptotic (%) [5]: 31%
Population Fragmented Nuclei (%) [5]: 10%
Population Healthy Nuclei (%) [5]: 81%
Population Hoechst High Intensity Objects (%) [5]: 4%
Population Membrane Permeable-Phenotype (%) [5]: 1%
Population Mitochondria Different-Phenotype (%) [5]: 20%
Population Mitotic Cells (%) [5]: 68%
Population Normal (%) [5]: 95%
Population Pyknosed Nuclei (%) [5]: 8%
Population Tubulin-Different-Phenotype (%) [5]: 15%
Total Cell Count [5]: 516
Population Apoptotic (%) [6]: 53%
Population Fragmented Nuclei (%) [6]: 7%
Population Healthy Nuclei (%) [6]: 83%
Population Hoechst High Intensity Objects (%) [6]: 5%
Population Membrane Permeable-Phenotype (%) [6]: 0%
Population Mitochondria Different-Phenotype (%) [6]: 38%
Population Mitotic Cells (%) [6]: 46%
Population Normal (%) [6]: 94%
Total Cell Count [6]: 381
Population Apoptotic (%) [7]: 32%
Population Fragmented Nuclei (%) [7]: 7%
Population Healthy Nuclei (%) [7]: 78%
Population Hoechst High Intensity Objects (%) [7]: 4%
Population Membrane Permeable-Phenotype (%) [7]: 0%
Population Mitochondria Different-Phenotype (%) [7]: 31%
Population Mitotic Cells (%) [7]: 67%
Population Normal (%) [7]: 95%
Population Pyknosed Nuclei (%) [7]: 13%
Population Tubulin-Different-Phenotype (%) [7]: 28%
Total Cell Count [7]: 560
Population Apoptotic (%) [8]: 37%
Population Fragmented Nuclei (%) [8]: 12%
Population Healthy Nuclei (%) [8]: 77%
Population Hoechst High Intensity Objects (%) [8]: 5%
Population Mitochondria Different-Phenotype (%) [8]: 44%
Population Mitotic Cells (%) [8]: 62%
Population Normal (%) [8]: 94%
Population Pyknosed Nuclei (%) [8]: 10%
Population Tubulin-Different-Phenotype (%) [8]: 20%
Total Cell Count [8]: 475
Population Apoptotic (%) [9]: 26%
Population Fragmented Nuclei (%) [9]: 13%
Population Healthy Nuclei (%) [9]: 78%
Population Hoechst High Intensity Objects (%) [9]: 2%
Population Membrane Permeable-Phenotype (%) [9]: 1%
Population Mitochondria Different-Phenotype (%) [9]: 9%
Population Mitotic Cells (%) [9]: 73%
Population Normal (%) [9]: 97%
Population Pyknosed Nuclei (%) [9]: 8%
Population Tubulin-Different-Phenotype (%) [9]: 6%
Total Cell Count [9]: 799
Population Apoptotic (%) [10]: 17%
Population Fragmented Nuclei (%) [10]: 15%
Population Healthy Nuclei (%) [10]: 76%
Population Hoechst High Intensity Objects (%) [10]: 3%
Population Membrane Permeable-Phenotype (%) [10]: 0%
Population Mitochondria Different-Phenotype (%) [10]: 25%
Population Mitotic Cells (%) [10]: 82%
Population Normal (%) [10]: 96%
Population Tubulin-Different-Phenotype (%) [10]: 12%
Total Cell Count [10]: 566
Population Apoptotic (%) [11]: 33%
Population Fragmented Nuclei (%) [11]: 10%
Population Healthy Nuclei (%) [11]: 79%
Population Hoechst High Intensity Objects (%) [11]: 4%
Population Membrane Permeable-Phenotype (%) [11]: 1%
Population Mitochondria Different-Phenotype (%) [11]: 24%
Population Mitotic Cells (%) [11]: 66%
Population Normal (%) [11]: 95%
Population Pyknosed Nuclei (%) [11]: 9%
Population Tubulin-Different-Phenotype (%) [11]: 17%
Total Cell Count [11]: 752
Population Apoptotic (%) [12]: 36%
Population Fragmented Nuclei (%) [12]: 14%
Population Healthy Nuclei (%) [12]: 78%
Population Membrane Permeable-Phenotype (%) [12]: 0%
Population Mitochondria Different-Phenotype (%) [12]: 33%
Population Mitotic Cells (%) [12]: 63%
Population Pyknosed Nuclei (%) [12]: 6%
Population Tubulin-Different-Phenotype (%) [12]: 16%
Total Cell Count [12]: 630
